Measured values collected from several papers.
Each line is one published result; the experiments were not run side by side.
Target: High affinity nerve growth factor receptor (NTRK1, Homo sapiens, UniProt P04629)

| SMILES | assay | setting | remaining binding [%] |
| --- | --- | --- | --- |
| CN1CCN(c2ccc(Nc3nccc(-c4ccccc4)n3)cc2C(F)(F)F)CC1 | binding | 10 µM | 9.2 |
| CN(C)c1nccc(-c2cnc3ncccn23)n1 | binding | 1 µM | 72 |
| CN(c1ccnc(CNc2nc(Nc3ccc4c(c3)CC(=O)N4)ncc2C(F)(F)F)n1)S(C)(=O)=O | cell-free assay, competition with immobilised ligand | 1 µM | 10 |
| F[C@@H]1CCN(c2nccc(-c3cnn4ncccc34)n2)C1 | binding | 1 µM | 86 |
| NS(=O)(=O)c1cc(NC(=O)Cc2ccccc2)ccc1Oc1cccc(Cl)c1 | cell-free assay, competition with immobilised ligand | 1 µM | 73 |
| CCN1CCN(Cc2ccc(C(=O)Nc3ccc(C)c(Oc4ccc5c(c4)CC(=O)N5)c3)cc2C(F)(F)F)CC1 | binding, competition with immobilised ligand | 1 µM | 100 |
| N#Cc1ccccc1CSc1nnc2c(n1)[nH]c1ccccc12 | binding, competition with immobilised ligand | 10 µM | 98 |
| COc1cnc(Nc2cccc(S(N)(=O)=O)c2)nc1N1CCN(c2ccccc2)C(=O)C1 | binding, competition with immobilised ligand | 1 µM | 100 |
| O=S(=O)(NC1CCC(c2cc(F)ccc2F)(S(=O)(=O)c2ccc(Cl)cc2)CC1)C(F)(F)F (stereo not drawn) | cell-free assay, competition with immobilised ligand | 1 µM | 76 |
| COc1ccnn2ncc(-c3ccnc(N(C)C)n3)c12 | binding | 1 µM | 79 |
| O=C(c1ccc(Nc2nccc(-c3cc4ccccc4s3)n2)cc1)N1CCC(N2CCCC2)CC1 | binding, competition with immobilised ligand | 1 µM | 25 |
| Nc1ncc2c(n1)-c1c([nH]c3ccc(C#CC4CC4)cc13)CCCC2 | binding, competition with immobilised ligand | 1 µM | 69 |
| N#CC1(c2ccccn2)CCN(Cc2cc(C(=O)N3CCCC3)c(=O)n3ccccc23)CC1 | cell-free assay, competition with immobilised ligand | 1 µM | 100 |
| O=C(NCCCN1CCOCC1)c1ccc(Nc2ncc(Cl)c(-c3ccc(Cl)s3)n2)cc1 | binding, competition with immobilised ligand | 1 µM | 17 |
| FC(F)(F)Oc1cccc(-c2cnc3ccc(-c4ccncc4)nn23)c1 | cell-free assay, competition with immobilised ligand | 5 µM | 1.9 |
| C[C@H]1CCN(c2nccc(-c3cnn4ncccc34)n2)C1 | binding | 1 µM | 68 |
| C=CC(=O)N1CCC(C(=O)NCC(=O)N2CCN(c3nc(-c4cnc(N)nc4C(F)F)nc(N4CCOCC4)n3)CC2)CC1 | binding, competition with immobilised ligand | 1 µM | 81 |
| Nc1c(C(=O)NCc2ccc(C(=O)NCCCC3CCCCC3)cc2)cnn1-c1ccccc1 | cell-free assay, competition with immobilised ligand | 0.1 µM | 100 |
| O=C(NCC1CCOCC1)c1n[nH]cc1NC(=O)c1c(F)cccc1F | binding, competition with immobilised ligand | 1 µM | 100 |
| N[C@@H]1CCN(c2nccc(-c3cnn4ncccc34)n2)C1 | binding | 1 µM | 93 |
| CN(C(=O)c1ccccc1)c1cc(N(C)c2ccc3c(c2)CCc2ccc(C(=O)NCCN4CCOCC4)cc2C3=O)ccc1F | cell-free assay, competition with immobilised ligand | 1 µM | 79 |
| O=C(c1ccc(Nc2ncc(Cl)c(-c3cc4ccccc4s3)n2)cc1)N1CCC(N2CCCC2)CC1 | binding, competition with immobilised ligand | 1 µM | 1.4 |
| Cc1cc(Nc2nccc(C)n2)cc(-c2cnc([C@@]3(O)CC[C@H](C(=O)O)C(C)(C)C3)s2)c1 | binding, competition with immobilised ligand | 1 µM | 30.2 |
| CN(CCCC(F)(F)F)c1nccc(-c2cnn3ncccc23)n1 | binding | 1 µM | 100 |
